This is a sample that favours compounds with a hit; in the whole collection about 6.1% have one here.
Yeast growth inh = yeast BB579 growth reduction in restrictive medium. inhibition, % at 10 µM. 140,000 compounds, 0.51% hits. S. cerevisiae BB579 growth, OD615, 48 h;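 active = inhibition above a set limit, 3 SD over the mean compound inhibition, cut at about 44% in these data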
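Test system: Saccharomyces cerevisiae DeaD strain BB579, replicative lifespan model yeast | Buffer or medium: Restrictive CSMM-D medium | Doses: One dose, 10 µM compound with 0.25% DMSO | Incubation: 48 h exposure, 30 °C | Detection: Culture absorbance at 615 nm | Control set: Amphotericin B at 10 µg/mL as positive control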
WT yeast gro inh = growth inhibition of WT yeast, mitochondrial fusion screen; mitochondrial fusion phenotypic screen, WT strain; inhibition, % at 10 µM; 190,000 compounds, 2.1% hits; AID 1362; in the data active = inhibition above about 58%; tested in S. cerevisiae
Yeast life ext = extends the lifespan of yeast. S. cerevisiae growth with nicotinamide, OD615; deaD strain in restrictive glucose medium. AID 775. inhibition of the nicotinamide effect, % at 10 µM. 130,000 compounds, 0.68% hits;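 active = inhibition above a set limit, placed 3 SD over the median of all compounds, cut at about 26% in these data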;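 also: 0% = nicotinamide-treated wells and 100% = cells grown without nicotinamide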
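assay system = DeaD-strain S. cerevisiae | measured by = absorbance at 615 nm | probe or stimulus = nicotinamide 1.5 mM | buffer or medium = CSMM-D glucose medium, restrictive | times = 48 h at 30 °C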
DAT uptake mod = human DAT dopamine uptake with cocaine, either direction | Q01959 | LLC-PK1 hDAT cells, [14C]-dopamine uptake with cocaine IC80; actives deviate in either direction | B-score at 10 µM | 110,000 compounds, 1.3% hits | AID 449768;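 active = Z score or B-score, a plate-position-corrected score, falls beyond the plate's 99.7% confidence bounds, in either direction; inactive = both scores lie inside the 99.7% bounds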;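 also: scored against the spread of the other compound wells on the same plate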
Target sequence (Q01959 whole entry, looked up): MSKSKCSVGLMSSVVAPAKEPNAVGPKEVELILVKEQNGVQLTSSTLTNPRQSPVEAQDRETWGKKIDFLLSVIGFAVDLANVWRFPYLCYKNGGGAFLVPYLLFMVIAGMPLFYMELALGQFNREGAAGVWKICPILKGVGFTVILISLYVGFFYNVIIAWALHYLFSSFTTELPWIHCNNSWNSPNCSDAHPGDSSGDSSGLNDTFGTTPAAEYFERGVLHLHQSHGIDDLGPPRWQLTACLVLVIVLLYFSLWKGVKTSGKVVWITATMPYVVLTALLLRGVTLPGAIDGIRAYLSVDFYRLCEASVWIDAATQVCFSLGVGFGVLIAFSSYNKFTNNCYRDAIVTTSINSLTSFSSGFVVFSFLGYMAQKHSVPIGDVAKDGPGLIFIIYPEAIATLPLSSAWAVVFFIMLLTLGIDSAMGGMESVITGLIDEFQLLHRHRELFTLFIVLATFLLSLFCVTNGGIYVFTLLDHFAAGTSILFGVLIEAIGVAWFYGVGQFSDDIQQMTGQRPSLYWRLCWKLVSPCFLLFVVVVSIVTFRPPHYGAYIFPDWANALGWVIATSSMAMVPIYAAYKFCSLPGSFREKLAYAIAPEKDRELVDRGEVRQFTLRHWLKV
Measles CPE = protection of cells from measles virus; Measles virus-infected cells, CPE protection, absorbance; protection (pct of control), % at 4 µM; 140,000 compounds, 1.5% hits; in the data active = protection mostly above about 24%, no sharp cut-off; inactive = mostly below about 26%
RAM network inh = yeast RAM network inhibition; S. cerevisiae dse1pr::URA3 reporter, 5-FOA growth OD615, 2 d; analog-sensitive cbk1-as2 kinase mutant strain; inhibition, % at 50 µM; 190,000 compounds, 1.8% hits; AID 868;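 active = inhibition above a set limit, 3 SD over mean compound inhibition, cut at about 8.4% in these data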;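 also: 0% = DMSO-only wells with no growth and 100% = 10 µM 1-NA-PP1 full growth; inhibition rescues growth on 5-FOA so higher OD means more RAM inhibition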
* marks the source's active call; other numbers are inactive results.

How did CCCCCCNC(=O)c1c(O)c2cccc3c2n(c1=O)CCC3 do in these assays?
Yeast growth inh: -55; WT yeast gro inh: 14; Yeast life ext: 24; DAT uptake mod: 0.1; Measles CPE: 7; RAM network inh: 1

What do the screens show for `Cc1ccc(NC(=O)ON=C2CCCC2)cc1`?
Yeast growth inh: 95*; WT yeast gro inh: 9; Yeast life ext: -13; Measles CPE: 43*; RAM network inh: 0

Results for COc1ccccc1-c1cc(C(F)(F)F)nc(N2CCCC2)n1 ?
Yeast growth inh: -19; WT yeast gro inh: 14; Yeast life ext: -30; Measles CPE: 10; RAM network inh: 2

How did Nn1c(-c2cccs2)nc2sc3c(c2c1=O)CCCC3 do in these assays?
Yeast growth inh: -11; WT yeast gro inh: 9; Yeast life ext: -26; DAT uptake mod: 0.48; Measles CPE: 10; RAM network inh: 9.0*

Results for Oc1c(Cl)cc(Cl)c2c1NCCC2 ?
Yeast growth inh: 99*; WT yeast gro inh: 42; Yeast life ext: -26; DAT uptake mod: 1.2; Measles CPE: 12; RAM network inh: -1

How did CC(=O)c1cccc(NC(=O)Nc2ccc3c(c2)N(C)C(=O)CS3)c1 do in these assays?
Yeast growth inh: -54; WT yeast gro inh: 2; Yeast life ext: -18; DAT uptake mod: 0.86; Measles CPE: 21; RAM network inh: 8.5*

Results for Cc1ccc(S(=O)(=O)NNC(=O)C2Cc3c(ccc4ccccc34)O2)cc1 (stereo not given) ?
Yeast growth inh: -9; WT yeast gro inh: 9; Yeast life ext: -3; DAT uptake mod: -8.5*; Measles CPE: 2; RAM network inh: 4

Results for CC(=O)NCCC(=O)N1CCCC(CNC(=O)c2ccc(-c3ccccc3)cc2)C1 (stereo not given) ?
WT yeast gro inh: 2; RAM network inh: 1

What do the screens show for `O=C(/C=C/c1ccc(Cl)cc1Cl)NCCSc1ccccc1`?
Yeast growth inh: -24; WT yeast gro inh: 64*; Yeast life ext: -9; Measles CPE: 5; RAM network inh: 2

Results for CCCCN(CCCC)C(=S)N/N=C/c1c(C)[nH]n(-c2ccccc2)c1=O ?
Yeast growth inh: 78*; WT yeast gro inh: 42; Yeast life ext: -12; DAT uptake mod: -0.1; Measles CPE: 3; RAM network inh: 3

Results for CSc1ccc(CN2CCC(CO)(Cc3ccc(Cl)cc3)CC2)cc1 ?
WT yeast gro inh: 67*; RAM network inh: 0

How did O=C(Nc1ccccc1Oc1ccccc1)c1cccc([N+](=O)[O-])c1 do in these assays?
Yeast growth inh: -27; WT yeast gro inh: 11; Yeast life ext: -7; DAT uptake mod: 1.4; Measles CPE: 33; RAM network inh: 1

How did Cc1cc(C)nc(NC(=O)c2ccc(COc3ccccc3Cl)cc2)c1 do in these assays?
WT yeast gro inh: 65*; RAM network inh: 1

What do the screens show for `O=C(CCn1nnc2ccccc21)Nc1nnc(Cc2ccccc2)s1`?
Yeast growth inh: -34; WT yeast gro inh: 67*; Yeast life ext: -13; Measles CPE: 15; RAM network inh: 3

Results for O=C(NC(Cc1c[nH]c2ccccc12)C(=O)N/N=C/c1cccnc1)c1cccs1 (stereo not given) ?
WT yeast gro inh: 3; RAM network inh: 3

Results for CCCn1nnc(NC(=O)c2ccc(-c3cccc(Cl)c3)o2)n1 ?
Yeast growth inh: -16; WT yeast gro inh: 74*; Yeast life ext: -29; DAT uptake mod: 0.33; Measles CPE: 3; RAM network inh: -1

What do the screens show for `COc1c(C)cccc1C(=O)Nc1ccc(N2CCN(S(C)(=O)=O)CC2)cc1`?
Yeast growth inh: -20; WT yeast gro inh: -3; Yeast life ext: -14; DAT uptake mod: -7.9*; Measles CPE: 13; RAM network inh: 3

What do the screens show for `CC(NC(=S)Nc1cccc(C(F)(F)F)c1)C(C)(C)C` (stereo not given)?
WT yeast gro inh: 70*; RAM network inh: 3

How did CC(C)n1c(O)c(N=NC(=O)C2COc3ccccc3O2)c2ccccc21 (stereo not given) do in these assays?
WT yeast gro inh: 52; RAM network inh: 2

Results for CCOC(=O)C1CCN(S(=O)(=O)c2ccc(CC)cc2)CC1 ?
Yeast growth inh: 1; WT yeast gro inh: -5; Yeast life ext: 4; Measles CPE: 5; RAM network inh: 0

What do the screens show for `CC1CCCC(C)N1C(=O)c1cccc2c1-c1ccccc1/C2=N/O` (stereo not given)?
Yeast growth inh: -40; WT yeast gro inh: 15; DAT uptake mod: 4*; Measles CPE: 4; RAM network inh: 0

How did O=C1C2C(c3ccccc3)C=CC(c3ccccc3)C2C(=O)N1c1ccncc1 (stereo not given) do in these assays?
Yeast growth inh: -9; WT yeast gro inh: -7; Yeast life ext: 59; DAT uptake mod: 0.57; Measles CPE: 9; RAM network inh: 1

What do the screens show for `CCCN(C(=O)c1ccco1)c1nnc(-c2ccccc2C)s1`?
WT yeast gro inh: 48; RAM network inh: 2

What do the screens show for `C=CCn1c(SCc2ccccc2)nc2scc(-c3ccc(C)o3)c2c1=O`?
Yeast growth inh: -44; WT yeast gro inh: -6; Yeast life ext: 6; DAT uptake mod: 0.43; Measles CPE: 3; RAM network inh: 11*

Results for Cc1ccc(N(Cc2ccc(C(=O)NC3CCCCC3)cc2)S(C)(=O)=O)cc1C ?
Yeast growth inh: -42; WT yeast gro inh: -9; Yeast life ext: -10; DAT uptake mod: 0.0014; Measles CPE: 103*; RAM network inh: 5

What do the screens show for `NC(=S)N/N=C/c1ccc(-c2cc(Cl)cc(Cl)c2)o1`?
Yeast growth inh: -60; WT yeast gro inh: 15; Yeast life ext: -21; DAT uptake mod: -0.07; Measles CPE: 11; RAM network inh: 1

How did C(=C\c1ccccc1)/CN1CCN(C(c2ccccc2)c2ccccc2)CC1 do in these assays?
Yeast growth inh: -51; WT yeast gro inh: 70*; Yeast life ext: 5; DAT uptake mod: 0.048; Measles CPE: 29; RAM network inh: 1

What do the screens show for `O=C(O)CC(=O)Nc1cc(Cl)ccc1O`?
Yeast growth inh: -42; WT yeast gro inh: -9; Yeast life ext: -5; DAT uptake mod: -0.33; Measles CPE: 7; RAM network inh: 0

Results for CCCOc1ccc(N2C(=O)CC(N(CCc3ccc(OC)cc3)C(=O)c3cccc(F)c3)C2=O)cc1 (stereo not given) ?
Yeast growth inh: -19; WT yeast gro inh: -7; Yeast life ext: -1; DAT uptake mod: -0.0069; Measles CPE: 3; RAM network inh: 5

How did CS(=O)(=O)N(Cc1ccc(Cl)cc1)c1ccc(C(=O)NCCC2=CCCCC2)cc1 do in these assays?
Yeast growth inh: -28; WT yeast gro inh: 17; Yeast life ext: -11; DAT uptake mod: -0.69; Measles CPE: 8; RAM network inh: 9.8*

How did Cc1nc2ccccc2c2c1C(=O)N(C)C2=O do in these assays?
Yeast growth inh: 66*; WT yeast gro inh: 10; Yeast life ext: -9; DAT uptake mod: -0.81; Measles CPE: 11; RAM network inh: 0
